Bioassay records (PubChem BioAssay)
FAS TE block: inhibitors of human fatty acid synthase thioesterase domain | inhibition, % at 15 µM | P49327 | 360,000 tested, 0.67% active | recombinant FAS-TE, OMFH fluorogenic substrate, fluorescence endpoint;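 active = compounds whose normalised, plate-corrected inhibition of enzyme fluorescence in the single-dose primary screen is 50% or more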;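 also: 0% = DMSO with enzyme and 100% = substrate without enzyme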
Runt-CBFb FRET: inhibitors of human RUNX1 Runt domain binding to CBFb; Q01196+Q13951; Cerulean-Runt/Venus-CBFb FRET ratio 530/480, 1 h; inhibition, % at 20 µM; 220,000 tested, 0.46% active; AID 1496;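 active = inhibition over about 50% at 20 µM in the single-dose screen, limit read from the data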;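 also: 0% = DMSO wells and 100% = excess unlabeled CBFb competitor control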
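System: Cerulean-labeled Runt domain protein | Quantity: 100 nM of each labeled protein | Schedule: 1 h compound exposure, room temperature | Detection: Fluorescence energy transfer, 422 nm excitation, 530/480 nm emission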
RanGTP-Impb inh: disruptors of Ran-importin-beta complex formation – biochemical, FRET, CFP-Ran, YFP-importin-beta, homogeneous, primary screen; cell-free CFP-Ran/YFP-importin-beta FRET ratio; AID 2216; inhibition, % (concentration not given with the values); 300,000 tested, 1.1% active;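 active = more than half of the replicate wells show a fall in the fluorescence ratio signal beyond about 16%, limit read from the data, passing the limit was not always enough; inconclusive = exactly half of the replicate wells pass the set limit; inactive = fewer than half of replicates pass the limit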;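 also: 0% = DMSO wells and 100% = Ran loaded with GDP instead of GTP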
Runt-SMMHC FRET: inhibitors of human RUNX1 Runt domain binding to CBFb-SMMHC | AID 1434 | inhibition, % at 20 µM | Q01196+Q13951 | 220,000 tested, 0.74% active | Cerulean-Runt/Venus-CBFb-SMMHC FRET ratio 530/480, 1 h;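 active = mean inhibition across duplicate retests at 20 µM reaching about 50%, limit read from the data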;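 also: 0% = DMSO wells and 100% = wells with excess untagged CBFb-SMMHC; inhibitors lower the FRET ratio by blocking Runt binding to CBFb-SMMHC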
Calpain2 inh: blocks pig calpain II enzyme activity; purified calpain II, fluorogenic peptide substrate, 30 min; inhibition, % at 16 µM; 220,000 tested, 0.37% active; AID 1236;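 active = inhibition above about 50%, limit read from the data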
Numbers without * were called inactive; i = inactive; ? = inconclusive; / = no result shown. Only some compounds are listed: those with a hit (about 2.1% of all), similar ones and a draw of the others.

SMILES	FAS TE block	Runt-CBFb FRET	RanGTP-Impb inh	Runt-SMMHC FRET	Calpain2 inh
CN=Cc1nc(-c2ccccc2)oc1O	-6.2	1.6	0.4	2.7	23.3
CCSc1nnc(-c2cnn(-c3ccccc3)c2-n2cccc2)n1C	-3.5	-1.6	5.2	-6.7	-18.2
CS(=O)(=O)N1CCc2cc(C(=O)Nc3ccc(Cl)cc3)ccc21	0.9	/	-4.4	/	/
COc1ccc2c(c1)C(O)C(CO)C(C(=O)O)C2 (centres undefined)	-8.7	/	/	/	/
COc1ccc(C(=O)CSc2nc(C(C)(C)C)nc3ccccc23)cc1	32.0	7.5	?	12.3	52.5*
CCN(CC)CCCNC(=S)N(Cc1ccco1)Cc1cc2cc3c(cc2[nH]c1=O)OCCO3	/	5.4	4.4	-12.4	-36.2
Cc1cccc([C@@H]2[C@@H]3C(=O)N(Cc4ccccc4)C(=O)[C@@H]3[C@]3(C)C(=O)N(c4cccc(Cl)c4)C(=O)N23)c1	22.9	/	1.9	/	/
CCc1c(C)nc2c(Br)cccc2c1SCCC#N	11.4	-4.4	28.8*	-1.0	21.1
O=c1c2ccccc2nc(/C=C/c2ccc(Br)cc2)n1CCO	4.2	/	3.4	/	/
CNC(=O)/C(C#N)=C/c1c(N2CCN(c3ccc(OC)cc3)CC2)nc2c(C)cccn2c1=O	8.5	/	7.8	/	/
COc1ccc(C2NC(c3ccc(OC)cc3OC)C(C)C(=O)C2C)c(OC)c1 (centres undefined)	-2.7	-2.2	116.3*	-0.3	-29.4
Cc1ccc(N(CCCCN2C(=O)c3ccccc3C2=O)C(=O)c2ccc(Cl)s2)cc1	33.3	-2.5	-2.2	0.6	50.2*
CCN1C(=O)c2cccc3c(S(=O)(=O)NCC4CCCO4)ccc1c23 (centres undefined)	1.2	-22.5	18.2*	81.2	-306.5
CCOc1ccc(CC(=O)OCn2nnc3ccccc3c2=O)cc1	27.2	-2.5	-0.9	-1.8	65.9*
COCc1nc2ccccc2n1Cc1ccc(Br)cc1	0.3	0.0	-5.4	-0.1	56.9*
COc1ccc(CCn2c(N)c(C(=O)NCc3ccco3)c3nc4ccccc4nc32)cc1OC	6.6	7.7	39.1*	24.7	-141.0
COc1ccc(OC)c(NC(=O)C2CCN(C(=O)c3cccs3)CC2)c1	-8.6	65.5*	0.1	2.4	-8.1
COc1ccccc1CNC(=O)CN1C(=O)c2cccc(N)c2C1=O	-3.5	/	27.5*	/	/
CCOC(=O)[C@H]1[C@H]2COc3ccc(Br)cc3[C@@H]2N2C(=O)c3ccc(C)cc3NC(=O)[C@@]12C	23.2	/	/	/	/
CCCCNC(=O)CN1C(=O)c2cccc(N)c2C1=O	-4.5	20.3	-3.4	92.8*	i
CCCCC1CCC(C(=O)NCc2ccc3c(c2)OCO3)CC1 (centres undefined)	-6.2	1.3	91.6*	-1.0	-6.7
CC(O)(c1cccnc1)c1nc(-c2ccc(S(C)(=O)=O)cc2)cs1 (centres undefined)	-9.4	/	/	/	/
Cc1c(C=O)c2ccccn2c1C(=O)c1ccccc1Cl	6.5	/	1.7	/	/
O=C(CCC(=O)N/N=C/c1cc(Cl)cc(Cl)c1O)NCc1ccccc1	28.8	19.8	43.0*	91.5*	i
Cc1c(C=O)c2ccccn2c1C(=O)c1cccs1	0.6	60.6*	1.1	87.1*	-18.9
SMILES	FAS TE block	Runt-CBFb FRET	RanGTP-Impb inh	Runt-SMMHC FRET	Calpain2 inh
CN1CCN(Cc2c(O)ccc3cc(-c4ccccn4)c(=O)oc23)CC1	-3.5	19.0	143.8*	90.8*	i
CC(=O)n1c2c(c3ccccc31)OC(N)=C(C#N)C2c1ccc(C(C)C)cc1 (centres undefined)	26.5	-7.3	31.1*	-7.1	-1.2
Cc1cc(S(=O)(=O)N2CCN(c3ccccc3C)CC2)ccc1F	24.5	-1.2	-2.0	-1.4	-1.3
Cc1cc(/C=N/NC(N)=S)c(O)c(/C=N/NC(N)=S)c1	-145.4	-137.2	60.3*	42.9	-82.0
O=C1/C(=C\c2cccc([N+](=O)[O-])c2O)SC(=S)N1Cc1ccccc1	18.5	/	4.6	/	/
COCCn1nnnc1SCC(=O)c1ccccc1	-11.2	83.7*	0.1	-1.6	-13.8
Cc1c(N2C(=O)/C(=C\c3ccccc3O)SC2=S)c(=O)n(-c2ccccc2)n1C	-3.7	32.4	4.1	26.4	17.4
COc1ccc(S(=O)(=O)N2CCCCCC2)cc1NC(=O)Cc1cc(OC)c(OC)c(OC)c1	0.5	-3.7	1.2	-1.3	-1.3
O=C(c1cc(Cl)cc(Cl)c1)N1CCC(=O)N([C@H](COCc2ccccc2)Cc2ccccc2)CC1	13.8	/	/	/	/
CC(=O)Nc1c2c(nn1-c1cccc(Cl)c1)CS(=O)(=O)C2	-7.9	/	2.2	/	/
COc1ccc(N(C(=O)CNC(=O)c2ccco2)C(C(=O)NC2CCCC2)c2ccco2)cc1 (centres undefined)	-0.2	/	-2.3	/	/
O=c1[nH]c(=S)[nH]c2nc(-c3ccccc3)cnc12	-1.1	/	3.3	/	/
CC(=O)O/N=C1\C(=O)N(Cc2ccc(C)cc2)c2ccccc21	-139.4	-0.5	/	-2.6	57.9*
Cc1ccc(NS(=O)(=O)c2cccc(C(=O)N/N=C/c3ccc4c(c3)OCCO4)c2)c(C)c1	28.3	-2.0	-0.6	2.1	-103.0
COc1ccc(-c2csc(N3C(=N)SCC3=O)n2)cc1	-10.3	-1.8	0.3	3.1	7.2
CCOc1ccc(CN2CCN(Cc3cc4ccccc4[nH]3)CC2CCO)cc1 (centres undefined)	-3.0	4.1	21.5*	-7.2	-43.7
Cn1cncc1C#Cc1ccc2cc(CCO)oc(=O)c2c1	-9.2	/	/	/	/
Cc1ccccc1NC(=O)c1c(C)nn(-c2ccccc2)c1Cl	32.1	-1.7	5.2	3.5	1.3
CCc1ccc(C(=O)NNC(=O)OC)cc1	-7.4	69.4*	6.2	1.4	-19.6
CCOc1cc(NS(=O)(=O)c2ccc(NC(C)=O)cc2)c(OCC)cc1NC(=O)C(C)C	-9.0	2.8	18.0*	7.5	-14.8
NS(=O)(=O)c1ccc(N2N=C(c3ccc(Br)cc3)CC2c2ccc(F)cc2)cc1 (centres undefined)	16.7	13.4	23.1*	25.5	i
CC(=O)c1ccc(Nc2nc(C(N)Cc3ccc(Cl)cc3)cs2)cc1 (centres undefined)	3.9	/	/	/	/
O=c1cc(N2CCCCC2)c(-c2ccccc2)nn1Cc1ccccc1	31.1	-6.0	/	0.7	15.2
O=C(O)c1ccc(N/N=C/C2=Cc3ccccc3OC2)cc1	10.8	13.3	21.1*	34.7	-12.0
O=C(NC(=S)N1CCCCC1c1cccnc1)c1ccc(Br)cc1 (centres undefined)	-1.5	/	32.5*	/	/
